Measurements taken from ChEMBL document CHEMBL2390820, “3-Biphenylimidazo[1,2-a]pyridines or [1,2-b]pyridazines and analogues, novel Flaviviridae inhibitors” (Eur J Med Chem, 2013).
Converted amounts (≈) assume the structure as drawn.

Legend:
[1] = Selectivity index, ratio of CC50 for MDBK cells to EC50 for BVDV NADL infected in MDBK cells assessed as inhibition of progeny infectious viral particle production
[2] = Selectivity index, ratio of CC50 for MDBK cells to EC50 for BVDV NADL infected in MDBK cells assessed as inhibition of viral RNA synthesis
[3] = system: Bovine viral diarrhea virus 1-NADL; assay: Selectivity ratio of EC50 for LZ37-resistant BVDV NADL to EC50 for wild type BVDV NADL; format: functional
[4] = system: Bovine viral diarrhea virus 1-NADL; assay: Selectivity ratio of EC50 for AG110-resistant BVDV NADL to EC50 for wild type BVDV NADL; format: functional
[5] = system: Bovine viral diarrhea virus 1-NADL; assay: Selectivity ratio of EC50 for BPIP-resistant BVDV NADL to EC50 for wild type BVDV NADL; format: functional
[6] = Antiviral activity against LZ37-resistant BVDV NADL assessed as inhibition of viral replication; format: functional, Bovine viral diarrhea virus 1-NADL
Summary of the method: (§1)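 MDBK cells were seeded at 5 × 10³/well in MEM-FCS and held 24 h at 37 °C in 5% CO₂. Medium was replaced with 5-fold serial compound dilutions, then BVDV NADL (drug-selected resistant variant) at MOI 2. CPE was read by the MTS method at OD 490 nm, and % CPE was calculated. EC50 is the concentration giving 50% protection from virus-induced CPE, by linear interpolation.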

[7] = Antiviral activity against AG110-resistant BVDV NADL assessed as inhibition of viral replication; format: functional, Bovine viral diarrhea virus 1-NADL; summary of the method: as §1
[8] = Antiviral activity against BPIP-resistant BVDV NADL assessed as inhibition of viral replication; format: functional, Bovine viral diarrhea virus 1-NADL; summary of the method: as §1
[9] = Selectivity ratio of EC50 for BVDV NADL infected in MDBK cells assessed as inhibition of progeny infectious viral particle production to EC50 for BVDV NADL infected in MDBK cells assessed as inhibition of viral RNA synthesis; format: functional, Bovine viral diarrhea virus 1-NADL
[10] = Selectivity index, ratio of CC50 for Huh5-2 cells to EC50 for HCV genotype 1b infected in Huh5-2 cells; set-up: species or system Huh-5-2
Summary of the method: (§2)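 Selectivity index is the ratio of CC50 from the 3-day MTS/PMS proliferation assay to EC50 in the same cell line. For Huh 5-2 the EC50 is from the luciferase replicon assay; for MDBK it is from the MTS CPE assay.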

Hepatitis C virus = assay: Antiviral activity against HCV genotype 1b infected in Huh5-2 cells assessed as inhibition of viral replication after 4 days by luciferase reporter gene assay; format: functional, organism-based, Hepacivirus hominis, Huh-5-2; details: for EC50: Hepatitis C virus, genotype 1b, Huh-5-2, 96 h
Summary of the method: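 Huh 5-2 cells carrying the HCV subgenomic luciferase replicon were seeded at 5 × 10³/well with compound and incubated 4 days at 37 °C. Medium was removed and luciferase activity quantified. EC50 is the minimum concentration reducing replicon-driven luciferase signal by 50%.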

[11] = Cytotoxicity against human Huh5-2 cells assessed as growth inhibition after 3 days by MTS assay; format: cell-based, Huh-5-2
Summary of the method: (§3)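 MDBK or Huh 5-2 cells were seeded at 5 × 10³/well in MEM-FCS, with serial compound dilutions added 24 h later. Cells proliferated 3 days at 37 °C, then metabolic activity was read by MTS/PMS. CC50 is the concentration inhibiting proliferation of exponentially growing cells by 50%, by linear interpolation.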

[12] = Selectivity index, ratio of CC50 for MDBK cells to EC50 for BVDV NADL infected in MDBK cells; summary of the method: as §2
[13] = system: Bovine viral diarrhea virus 1-NADL; assay: Selectivity ratio of EC50 for LZ37-resistant BVDV NADL to EC50 for AG110-resistant BVDV NADL; format: functional
[14] = Cytotoxicity against MDBK cells assessed as growth inhibition after 3 days by MTS assay; format: cell-based, Bos taurus; details: cattle; summary of the method: as §3
[15] = Antiviral activity against BVDV NADL infected in MDBK cells assessed as inhibition of progeny infectious viral particle production; format: functional, cell-based, Bovine viral diarrhea virus 1-NADL; details: Bovine viral diarrhea virus isolates and strains
[16] = (§4) Antiviral activity against BVDV NADL infected in MDBK cells assessed as inhibition of virus-induced cytopathic effect formation after 5 days by MTS assay; format: functional, cell-based, Bovine viral diarrhea virus 1-NADL; details: Bovine viral diarrhea virus isolates and strains, 120 h
Summary of the method: (§5)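 MDBK cells were seeded at 5 × 10³/well in MEM-FCS and held 24 h at 37 °C, 5% CO₂. Medium was replaced with 5-fold serial compound dilutions, then BVDV inoculum was added at MOI 2. CPE was read by MTS as OD at 490 nm. EC50 is the concentration giving 50% protection against virus-induced CPE, by linear interpolation.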

MDBK = assay: as §4; format: functional, cell-based; details: Bovine viral diarrhea virus 1-NADL; summary of the method: as §5
[17] = Antiviral activity against BVDV NADL infected in MDBK cells assessed as inhibition of viral RNA synthesis by RT-qPCR analysis; format: functional, cell-based, Bovine viral diarrhea virus 1-NADL; details: Bovine viral diarrhea virus isolates and strains

Row | EC50 (Hepatitis C virus) [µg/mL] | SMILES | Ratio CC50/EC50 [10] | CC50 at 72 h [11] [µg/mL] | Ratio CC50/EC50 [12] | CC50 at 72 h [14] [µg/mL] | EC50 [16] [µg/mL] | also measured
1 | 52.4 (≈ 114 µM) | COc1cccc(-c2nc3ccc(-c4ccsc4)cn3c2-c2cccc(-c3ccccc3)c2)c1 | 1.6 | 85.2 (≈ 186 µM) | >6.7 | > 100 | 15 (≈ 32.7 µM) | 
2 | 14.7 (≈ 32 µM) | COc1ccccc1-c1nc2ccc(-c3ccsc3)nn2c1-c1cccc(-c2ccccc2)c1 | 6.6 | 97.4 (≈ 212 µM) | 3.1 | 10.4 (≈ 22.6 µM) | 3.4 (≈ 7.4 µM) | 
3 | 22.7 (≈ 55.4 µM) | CC(C)(C)c1nc2ccc(-c3ccsc3)nn2c1-c1cccc(-c2ccccc2)c1 | 2.8 | 63.2 (≈ 154 µM) | >2.6 | > 100 | 37.9 (≈ 92.5 µM) | 
4 | > 112 | Fc1ccc(-c2nc3ccc(-c4ccsc4)cn3c2-c2cccc(-c3ccccc3)c2)cc1 | >1 | > 112 | >45 | > 33 | 0.74 (≈ 1.66 µM) | 
5 | 56.8 (≈ 124 µM) | COc1ccc(-c2nc3ccc(-c4ccsc4)cn3c2-c2cccc(-c3ccccc3)c2)cc1 | >1.9 | > 109 | >4.4 | > 100 | 22.7 (≈ 49.5 µM) | 
6 | 89.5 (≈ 254 µM) | c1ccc(-c2cccc(-c3cnc4ccc(-c5ccsc5)cn34)c2)cc1 | >1.6 | > 142 | >1 | > 100 | > 100 | 

More lines, now with the values behind:

Row | SMILES | EC50 (Hepatitis C virus) [µg/mL] | Ratio CC50/EC50 [10] | CC50 at 72 h [11] [µg/mL] | Ratio CC50/EC50 [12] | CC50 at 72 h [14] [µg/mL] | EC50 [16] [µg/mL] | also measured
7 | Fc1ccc(-c2nc3ccc(Sc4ccccc4)cn3c2-c2cccc(-c3ccccc3)c2)cc1 | > 106 | >1 | > 106 | >50 | > 100 | 2 (≈ 4.23 µM) | Ratio CC50/EC50 [1]: 19; Ratio CC50/EC50 [2]: 37; Ratio EC50 [3]: 2.2; Ratio EC50 [4]: 0.9; Ratio EC50 [5]: 1.5; EC50 [6]: 8.8 µg/mL (≈ 18.6 µM); EC50 [7]: 3.9 µg/mL (≈ 8.25 µM); EC50 [8]: 6 µg/mL (≈ 12.7 µM); Ratio EC50 [9]: 2; Ratio EC50 [13]: 2; EC50 [15]: 8 µg/mL (≈ 16.9 µM); inhibition (MDBK): Dose-dependent effect; EC50 [17]: 2.7 µg/mL (≈ 5.71 µM)
8 | CC(C)(C)c1nc2ccc(-c3ccsc3)nn2c1-c1cccc(-c2ccc(O)cc2)c1 | 5 (≈ 11.7 µM) | 3 | 15 (≈ 35.2 µM) | >7.1 | > 100 | 14.2 (≈ 33.4 µM) | 
9 | Fc1ccc(-c2cccc(-c3c(-c4ccc(F)cc4)nc4ccccn34)c2)cc1 | 10.3 (≈ 26.9 µM) | 5.3 | 54.5 (≈ 143 µM) | 1.4 | 5.4 (≈ 14.1 µM) | 3.9 (≈ 10.2 µM) | 
10 | Fc1ccc(-c2nc3ccc(-c4ccccc4)cn3c2-c2cccc(-c3ccccc3)c2)cc1 | 52.2 (≈ 118 µM) | 1.09 | 56.8 (≈ 129 µM) | >4 | > 50 | 12 (≈ 27.2 µM) | 
11 | Fc1ccc(-c2nc3ccccn3c2-c2cccc(-c3ccoc3)c2)cc1 | 19.2 (≈ 54.2 µM) | 3.4 | 66.2 (≈ 187 µM) | 3.2 | 5.6 (≈ 15.8 µM) | 1.7 (≈ 4.8 µM) | 
12 | Fc1ccc(-c2nc3ccccn3c2-c2cccc(-c3ccc(Cl)cc3)c2)cc1 | 5.9 (≈ 14.8 µM) | 9.7 | 57.5 (≈ 144 µM) | 4.3 | 12.7 (≈ 31.8 µM) | 3 (≈ 7.52 µM) | 
13 | COc1ccccc1-c1nc2ccc(-c3ccsc3)nn2c1-c1cccc(-c2ccccc2O)c1 | 4.8 (≈ 10.1 µM) | >43 | > 205 | 12 | 16.2 (≈ 34.1 µM) | 1.36 (≈ 2.86 µM) | inhibition (INH) (Hepatitis C virus): 60%
14 | COc1ccccc1-c1cccc(-c2c(-c3ccc(F)cc3)nc3ccccn23)c1 | 10.7 (≈ 27.1 µM) | 2.8 | 29.7 (≈ 75.3 µM) | 3.2 | 8.5 (≈ 21.5 µM) | 2.7 (≈ 6.84 µM) | 
15 | Fc1ccc(-c2nc3ccc(N4CCOCC4)cn3c2-c2ccc(-c3ccccc3)cc2)cc1 | 6.7 (≈ 14.9 µM) | 2.3 | 15.6 (≈ 34.7 µM) | >1 | > 50 | > 50 | 
16 | COc1cccc(-c2cccc(-c3c(-c4ccc(F)cc4)nc4ccccn34)c2)c1 | 4.3 (≈ 10.9 µM) | 11.8 | 50.2 (≈ 127 µM) | 3.7 | 11.5 (≈ 29.2 µM) | 3.1 (≈ 7.86 µM) | 
